{"source": "ChEMBL document CHEMBL4414600", "about": "“Discovery of a Furanopyrimidine-Based Epidermal Growth Factor Receptor Inhibitor (DBPR112) as a Clinical Candidate for the Treatment of Non-Small Cell Lung Cancer” (J Med Chem, 2019)", "key": {"[1]": {"test_system": "HCC827", "experiment": "Cytotoxicity in human HCC827 cells assessed as reduction in cell viability incubated for 96 hrs by MTS method", "format": "functional"}, "[2]": {"experiment": "Cmax in rat at 23.6 mg/kg, po", "format": "ADME, organism-based", "design": "dose 23.6 mg/kg, route oral", "details": "in vivo", "procedure,_shortened": "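Rat pharmacokinetics: single IV injection at 5 mg/kg or oral dosing at 20 mg/kg (23.6 mg/kg oral for one compound). Plasma parameters t1/2, CL, Vss, AUC(0-inf), Cmax, Tmax and oral bioavailability F were derived from the concentration–time profiles.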"}, "[3]": {"molecular_target": "T1, Tyrosine-protein kinase JAK3 (Homo sapiens) (UniProt P52333)", "T1 sequence (whole entry)": "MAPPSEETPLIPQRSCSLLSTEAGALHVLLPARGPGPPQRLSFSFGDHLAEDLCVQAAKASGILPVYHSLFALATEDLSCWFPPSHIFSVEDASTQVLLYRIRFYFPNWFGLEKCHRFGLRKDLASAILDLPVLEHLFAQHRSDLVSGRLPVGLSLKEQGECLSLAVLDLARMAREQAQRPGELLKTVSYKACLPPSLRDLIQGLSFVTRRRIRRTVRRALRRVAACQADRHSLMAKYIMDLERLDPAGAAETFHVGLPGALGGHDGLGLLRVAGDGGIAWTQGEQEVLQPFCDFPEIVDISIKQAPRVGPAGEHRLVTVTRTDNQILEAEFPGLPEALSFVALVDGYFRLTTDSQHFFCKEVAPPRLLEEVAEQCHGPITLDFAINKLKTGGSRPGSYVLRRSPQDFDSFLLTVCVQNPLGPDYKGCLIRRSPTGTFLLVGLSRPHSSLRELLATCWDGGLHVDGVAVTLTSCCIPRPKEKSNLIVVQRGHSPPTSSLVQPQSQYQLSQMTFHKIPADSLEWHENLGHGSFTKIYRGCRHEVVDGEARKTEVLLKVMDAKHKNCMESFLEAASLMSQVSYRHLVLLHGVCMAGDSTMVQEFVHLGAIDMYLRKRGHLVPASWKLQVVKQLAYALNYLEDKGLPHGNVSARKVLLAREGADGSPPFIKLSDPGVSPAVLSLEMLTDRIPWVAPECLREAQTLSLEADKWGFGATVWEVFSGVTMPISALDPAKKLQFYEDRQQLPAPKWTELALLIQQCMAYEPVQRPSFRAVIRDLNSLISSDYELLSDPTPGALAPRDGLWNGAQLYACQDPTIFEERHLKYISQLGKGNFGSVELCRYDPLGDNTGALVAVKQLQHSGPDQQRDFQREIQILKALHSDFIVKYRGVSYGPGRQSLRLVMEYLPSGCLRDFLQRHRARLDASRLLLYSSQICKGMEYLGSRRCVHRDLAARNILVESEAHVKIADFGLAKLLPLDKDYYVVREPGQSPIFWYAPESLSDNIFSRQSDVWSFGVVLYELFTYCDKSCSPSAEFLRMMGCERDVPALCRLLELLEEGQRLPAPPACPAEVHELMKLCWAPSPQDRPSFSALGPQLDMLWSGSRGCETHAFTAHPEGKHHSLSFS", "experiment": "Binding affinity to wild-type human partial length JAK3 JH1 catalytic domain (I781 to S1124 residues) expressed in mammalian expression system assessed as residual binding level at 10000 nM by Kinomescan method relative to control", "procedure,_shortened": "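KINOMEscan competition-binding profiling at a single concentration of 10,000 nM across a panel that included 395 non-mutant kinases. Binding is read out as percent of control. Kinases with less than 10% of control were counted as hits for the S(10) selectivity score, which is the number of non-mutant hits divided by the number of non-mutant kinases tested.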"}}}
{"compound": "CN(C)C/C=C/C(=O)Nc1cccc(-c2c(-c3ccccc3)oc3ncnc(N[C@H](CO)c4ccccc4)c23)c1", "values": [{"measurement": "CC50", "setting": "[1]", "result": 0.025, "unit": "µM"}, {"measurement": "Cmax", "setting": "[2]", "result": 508, "unit": "ng/mL"}, {"measurement": "Activity", "setting": "[3]", "result": 0, "unit": "%"}]}
